Experimental data pooled from the literature.
Protocols differ between the studies behind these lines. In brackets after ≈: the same amount, converted by molar mass.

SMILES | organism | assay | test system | setting | measurement | value
C/C(=N\C(=O)/N=C(\C)c1c(O)c2ccccc2oc1=O)c1c(O)c2ccccc2oc1=O | Aspergillus glaucus | microbial growth, broth dilution | – | 48 h | MIC | 62.5 µg/mL
CNC(=S)NN=Cc1ccc(OC)cc1 | Leishmania major | parasite growth, MTT | – | 72 h, promastigote | IC50 | 26.7 µM
CN[C@H](CC(C)C)C(=O)N[C@H]1C(=O)N[C@@H](CC(N)=O)C(=O)N[C@H]2C(=O)N[C@H]3C(=O)N[C@H](C(=O)N[C@H](C(=O)O)c4cc(O)cc(O)c4-c4cc3ccc4O)[C@H](O)c3ccc(c(Cl)c3)Oc3cc2cc(c3O[C@@H]2O[C@H](CO)[C@@H](O)[C@H](O)[C@H]2O[C@H]2C[C@](C)(N)[C@H](O)[C@H](C)O2)Oc2ccc(cc2Cl)[C@H]1O | Enterococcus faecalis | microbial growth, broth dilution | – | clinical isolate | MIC90 | 2 µg/mL (≈ 1.38 µM)
COc1ccc(C=NNC(=S)Nc2cccnc2)cc1OC | Leishmania major | parasite growth | J774.A1 | 72 h, intracellular, amastigote | IC50 | 886 µM
CN1CCN(c2ccc(-c3ccc4c(Nc5ncccn5)cnnc4c3)cc2)CC1 | Leishmania major | parasite growth | – | intracellular, amastigote | EC50 | > 12.6 µM
CNC(=S)NN=Cc1ccc(Br)cc1 | Leishmania major | parasite growth | J774.A1 | 72 h, intracellular, amastigote | IC50 | 31.8 µM
COc1ccc(Nc2cnnc3ccc(-c4cnc(N5CCCN(C)CC5)nc4)cc23)cc1Cl | Leishmania major | parasite growth | – | intracellular, amastigote | EC50 | > 21 µM
C/C(=N\C1CCCCC1/N=C(\C)c1c(O)c2ccccc2oc1=O)c1c(O)c2ccccc2oc1=O (centres unmarked) | Aspergillus glaucus | microbial growth, broth dilution | – | 48 h | MIC | 31.2 µg/mL
CCCCCCCCN=c1ccn(CCCCCCCCCCn2ccc(=NCCCCCCCC)cc2)cc1 | Enterococcus faecalis | microbial growth | – | – | MIC | 0.5 µM
CN1CCN(c2ncc(-c3ccc4c(Nc5ncccn5)cnnc4c3)cn2)CC1 | Leishmania major | parasite growth | – | intracellular, amastigote | EC50 | > 25 µM
C=C[C@]1(C)C[C@@H](OC(=O)CS[C@@H]2C[C@H]3CC[C@@H](C2)N3C)[C@]2(C)[C@H](C)CC[C@]3(CCC(=O)[C@H]32)[C@@H](C)[C@@H]1O | Enterococcus faecalis | microbial growth, agar dilution | ATCC29212 | – | MIC | 128 µg/mL
S=C(NN=Cc1ccc(Br)cc1)Nc1cccnc1 | Leishmania major | parasite growth, MTT | – | 72 h, promastigote | IC50 | 891 µM
Cc1ccc(Nc2cnnc3ccc(-c4ccc(N5CCN(C)CC5)cc4)cc23)cn1 | Leishmania major | parasite growth | – | intracellular, amastigote | EC50 | > 24 µM
CC[C@H]1OC(=O)[C@H](C)[C@@H](O[C@H]2C[C@@](C)(OC)[C@@H](O)[C@H](C)O2)[C@H](C)[C@@H](O[C@@H]2O[C@H](C)C[C@H](N(C)C)[C@H]2O)[C@](C)(O)C[C@@H](C)/C(=N\OCOCCOC)[C@H](C)[C@@H](O)[C@]1(C)O | Enterococcus faecalis | microbial growth | – | clinical isolate | MIC50 | > 128 µg/mL
CNC(=S)NN=Cc1ccc(C)cc1 | Leishmania major | parasite growth | J774.A1 | 72 h, intracellular, amastigote | IC50 | 1110 µM
CN1CCN(c2ccc(-c3ccc4nncc(Nc5ncccn5)c4c3)cc2)CC1 | Leishmania major | parasite growth | – | intracellular, amastigote | EC50 | > 2.5 µM

SMILES | organism | assay | test system | setting | measurement | value
C/C(=N\NC(=O)/N=C(\C)c1c(O)c2ccccc2oc1=O)c1c(O)c2ccccc2oc1=O | Aspergillus glaucus | microbial growth, broth dilution | – | 48 h | MIC | 125 µg/mL
COc1ccc(C=NNC(=S)Nc2cccnc2)cc1 | Leishmania major | parasite growth | J774.A1 | 72 h, intracellular, amastigote | IC50 | 892 µM
CN1CCCN(c2ncc(-c3ccc4nncc(Nc5cnccn5)c4c3)cn2)CC1 | Leishmania major | parasite growth | – | intracellular, amastigote | EC50 | > 24 µM
CC1(C)S[C@@H]2[C@H](NC(=O)[C@H](N)c3ccccc3)C(=O)N2[C@H]1C(=O)O | Enterococcus faecalis | microbial growth | – | clinical isolate | MIC90 | > 128 µg/mL
CC1(C)S[C@@H]2[C@H](NC(=O)[C@H](N)c3ccccc3)C(=O)N2[C@H]1C(=O)O | Enterococcus faecalis | microbial growth, broth dilution | ATCC19433 | 12 h | MIC | 0.5 µg/mL
C/C(=N\C(=N)/N=C(\C)c1c(O)c2ccccc2oc1=O)c1c(O)c2ccccc2oc1=O | Aspergillus glaucus | microbial growth, broth dilution | – | 48 h | MIC | 125 µg/mL
CNC(=S)NN=Cc1ccc([N+](=O)[O-])cc1 | Leishmania major | parasite growth, MTT | – | 72 h, promastigote | IC50 | 160 µM
CC(=O)NC[C@H]1CN(c2ccc(N3CCOCC3)c(F)c2)C(=O)O1 | Enterococcus faecalis | microbial growth, agar dilution | ATCC29212 | – | MIC | 2 µg/mL
C[C@@H]1[C@H](O)[C@@H](C)/C=C/C=C/C=C/C=C/C=C/C=C/C=C/[C@H](O[C@@H]2O[C@H](C)[C@@H](O)[C@H](N)[C@@H]2O)C[C@@H]2O[C@](O)(C[C@@H](O)C[C@@H](O)[C@H](O)CC[C@@H](O)C[C@@H](O)CC(=O)O[C@H]1C)C[C@H](O)[C@H]2C(=O)O | Aspergillus fumigatus | microbial growth, broth dilution | AF293 | 48 h | MIC | 0.5 µg/mL
COc1ccc(Nc2cnnc3ccc(-c4ccc(N5CCN(C)CC5)cc4)cc23)nc1 | Leishmania major | parasite growth | – | intracellular, amastigote | EC50 | > 23 µM
COc1c(N2C[C@@H]3CCCN[C@@H]3C2)c(F)cc2c(=O)c(C(=O)O)cn(C3CC3)c12 | Enterococcus faecalis | microbial growth, agar dilution | ATCC29212 | – | MIC | 8 µg/mL
Cc1c2c(nn1C)CSCc1cc(n(C)n1)CSc1cc(c3ccccc3c1)OCCCc1c(C(=O)O)n(C)c3c-2c(Cl)ccc13 | Enterococcus faecalis | microbial growth, broth dilution | – | clinical isolate | MIC50 | 25 µM
Cc1ccc(Nc2cnnc3ccc(-c4ccc(N5CCCN(C)CC5)cc4)cc23)cn1 | Leishmania major | parasite growth | – | intracellular, amastigote | EC50 | > 4.7 µM
OC(Cn1cncn1)(Cn1cncn1)c1ccc(F)cc1F | Aspergillus fumigatus | microbial growth, broth dilution | – | – | MIC | 4 µg/mL
CNC(=S)NN=Cc1ccc(OC)c(OC)c1 | Leishmania major | parasite growth | J774.A1 | 72 h, intracellular, amastigote | IC50 | 60 µM
C/C(=N\C(=S)/N=C(\C)c1c(O)c2ccccc2oc1=O)c1c(O)c2ccccc2oc1=O | Aspergillus glaucus | microbial growth, broth dilution | – | 48 h | MIC | 31.2 µg/mL
